Converted amounts (≈) assume the structure as drawn. The source made the active and inactive calls. The rule behind the calls is not given here.
How the values were obtained:
PC-6 = assay: Antiproliferative activity against human PC6 cells by dose-response curve analysis; type: functional, cell-based
In short: (§1)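 Cell growth inhibition measured from dose-response curves at ten concentrations. IC50 is the concentration giving 50% growth inhibition, read from these curves.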

[1] = biological target: T1, Cyclin-dependent kinase 4 (Homo sapiens, UniProt P11802); assay: Inhibition of CDK4-mediated retinoblastoma protein phosphorylation by dose-response curve analysis
In short: (§2)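 Kinase assay read as Rb phosphorylation by cyclin D1-CDK4 or cyclin E-CDK2. IC50 is the concentration (μg/mL) giving 50% inhibition of Rb phosphorylation, read from the dose-response curve. Values are means of at least two determinations.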

HCT-116 [2] = assay: Antiproliferative activity against human HCT116 cells by dose-response curve analysis; type: functional, cell-based; in short: as §1
[3] = biological target: Cyclin-dependent kinase 2 (Homo sapiens, UniProt P24941); assay: Inhibition of CDK2-mediated retinoblastoma protein phosphorylation by dose-response curve analysis; in short: as §2
[4] = Aqueous solubility in water; type: physicochemical
MKN-28 = assay: Antiproliferative activity against human MKN28 cells by MTT assay; type: functional, cell-based; in short: as §1
P388 = assay: Antiproliferative activity against mouse P388 cells by MTT assay; type: functional, cell-based; in short: as §1
MDA-MB-468 = assay: Antiproliferative activity against human MDA-MB-468 cells by MTT assay; type: functional, cell-based; in short: as §1
HCT-116 [5] = assay: Antiproliferative activity against docetaxal-resistant human HCT116 cells by MTT assay; type: functional, cell-based; in short: as §1
DLD-1 = assay: Antiproliferative activity against human DLD1 cells by MTT assay; type: functional, cell-based; in short: as §1
[6] = Antiproliferative activity against mouse B16-BL6 cells by MTT assay; type: functional, cell-based; in short: as §1
MDA-MB-231 = assay: Antiproliferative activity against human MDA-MB-231 cells by MTT assay; type: functional, cell-based; in short: as §1
WiDr = assay: Antiproliferative activity against human WiDr cells by MTT assay; type: functional, cell-based; in short: as §1
HCT-116 [7] = assay: Cell cycle arrest in human HCT116 cells assessed as increase in accumulation at G1 phase after 16 hrs by FACS analysis; type: functional, cell-based
In short: (§3)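 HCT116 cells exposed to test compound at various concentrations for 16 hr, then collected. DNA content measured by flow cytometry to assign G1, S and G2/M fractions.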

HCT-116 [8] = assay: Antiproliferative activity against SN2-3-resistant human HCT116 cells by MTT assay; type: functional, cell-based; in short: as §1
[9] = biological target: T1, Cyclin-dependent kinase 4; assay: Inhibition of CDK4-mediated retinoblastoma protein phosphorylation up to 20 ug/mL by dose-response curve analysis; in short: as §2
Mus musculus [10] = assay: Toxicity in nude mouse xenografted with human HCT116 cells assessed as maximum body weight loss at 200 mg/kg, po qd for 4 days; type: organism-based, HCT-116; design: dose 200 mg/kg, route oral; details: in vivo, 96 h
In short: (§4)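 HCT116 solid tumours in mice. Hydrochloride salt dissolved in 40% Captisol, dosed 200 mg/kg once daily for 4 days (qdx4), i.v. or p.o. Read-outs: maximum inhibition rate of tumour volume, maximum body weight loss, and toxic deaths out of 5 mice.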

HCT-116 [11] = assay: Cell cycle arrest in human HCT116 cells assessed as accumulation at G1 phase at 500 ng/mL after 16 hrs by FACS analysis; type: functional; in short: as §3
Mus musculus [12] = assay: Toxicity in nude mouse xenografted with human HCT116 cells assessed as death at 200 mg/kg, po qd for 4 days; type: organism-based, HCT-116; design: dose 200 mg/kg, route oral; details: in vivo, 96 h
In short: (§5)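 Mice bearing HCT116 colon solid tumours (n=5 per group) dosed as the hydrochloride salt dissolved in 40% Captisol at 200 mg/kg once daily for 4 days (qdx4), i.v. or p.o. Toxicity recorded as the number of mice dead from toxicity over the number used, with maximum body-weight loss also noted.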

HCT-116 [13] = assay: Antitumor activity against human HCT116 cells xenografted in nude mouse assessed as maximum inhibition of […] growth at 200 mg/kg, po qd for 4 days; type: functional; details: HCT-116, 96 h; in short: as §4
HCT-116 [14] = assay: Cell cycle arrest in human HCT116 cells assessed as decrease in accumulation at S phase at 500 ng/mL after 16 hrs by FACS analysis; type: functional, cell-based; in short: as §3
Mus musculus [15] = assay: Toxicity in nude mouse xenografted with human HCT116 cells assessed as maximum body weight loss at 200 mg/kg, iv qd for 4 days; type: organism-based, HCT-116; design: dose 200 mg/kg, route intravenous; details: in vivo, 96 h; in short: as §4
Mus musculus [16] = assay: Toxicity in nude mouse xenografted with human HCT116 cells assessed as death at 200 mg/kg, iv qd for 4 days; type: organism-based, HCT-116; design: dose 200 mg/kg, route intravenous; details: in vivo, 96 h; in short: as §5
HCT-116 [17] = assay: Antitumor activity against human HCT116 cells xenografted in nude mouse assessed as maximum inhibition of […] growth at 200 mg/kg, iv qd for 4 days; type: functional; details: HCT-116, 96 h; in short: as §4
[18] = Solubility in 40% captisol; type: physicochemical
HCT-116 [19] = assay: Cell cycle arrest in human HCT116 cells assessed as decrease in accumulation at G2/M phase at 500 ng/mL after 16 hrs by FACS analysis; type: functional, cell-based; in short: as §3
[20] = biological target: T1, Cyclin-dependent kinase 4; assay: Inhibition of CDK4-mediated retinoblastoma protein phosphorylation up to 20 ug/mL by dose-response curve analysis

Structure (SMILES)	IC50 (PC-6)	IC50 [1]	IC50 (HCT-116 [2])	IC50 [3]	other results
CCc1cc2c(N/N=C\C(C)(C)C)ncnc2s1	1.55 µg/mL (≈ 5.91 µM)	16.8 µM	1.66 µg/mL (≈ 6.33 µM)	14.5 µM	–
CC(C)c1cc2c(N/N=C\c3ccccn3)ncnc2s1	0.003 µg/mL (≈ 0.0101 µM)	2.96 µM	0.01 µg/mL (≈ 0.0336 µM)	10.4 µM	–
CC(C)(C)c1cc2c(N/N=C\c3cccc(CN)n3)ncnc2s1	0.036 µg/mL (≈ 0.106 µM)	1.73 µM	0.059 µg/mL (≈ 0.173 µM)	10.6 µM	–
CC(C)c1cc2c(N/N=C\c3ccncc3)ncnc2s1	> 10 µg/mL	0.807 µM	–	1.11 µM	–
CC(C)c1cc2c(N/N=C\c3cccs3)ncnc2s1	–	0.165 µM	–	1.16 µM	solubility [4]: < 0.1 µg/mL
Cc1ccc(/C=N\Nc2ncnc3sc(C(C)(C)C)cc23)nc1	0.009 µg/mL (≈ 0.0277 µM)	2.7 µM	0.02 µg/mL (≈ 0.0615 µM)	36.9 µM	–
CC(C)c1cc2c(N/N=C\c3ccccc3)ncnc2s1	0.651 µg/mL (≈ 2.2 µM)	1.59 µM	–	2.97 µM	–
CCc1cc2c(N/N=C\c3cccs3)nc(-c3ccccc3)nc2s1	–	> 54.9 µM	–	> 54.9 µM	–
CN(C)Cc1cccc(/C=N\Nc2ncnc3sc(C(C)(C)C)cc23)n1	0.381 µg/mL (≈ 1.03 µM)	0.152 µM	0.429 µg/mL (≈ 1.16 µM)	3.8 µM	IC50 (MKN-28): 1.39 µg/mL (≈ 3.77 µM); IC50 (P388): 0.37 µg/mL (≈ 1 µM); IC50 (MDA-MB-468): 0.315 µg/mL (≈ 0.855 µM); IC50 (HCT-116 [5]): 0.973 µg/mL (≈ 2.64 µM); IC50 (DLD-1): 0.506 µg/mL (≈ 1.37 µM); solubility [4]: 44 µg/mL (≈ 119 µM); IC50 [6]: 1.09 µg/mL (≈ 2.96 µM); IC50 (MDA-MB-231): 0.919 µg/mL (≈ 2.49 µM); IC50 (WiDr): 0.889 µg/mL (≈ 2.41 µM); Activity (HCT-116 [7]): Dose-dependent effect; IC50 (HCT-116 [8]): 0.755 µg/mL (≈ 2.05 µM)
CC(C)c1cc2c(-n3ccc(-c4cccs4)n3)ncnc2s1	–	> 61.3 µM	–	> 61.3 µM	Activity [9]: inactive
Cc1cccc(/C=N\Nc2ncnc3sc(C(C)(C)C)cc23)n1	0.258 µg/mL (≈ 0.793 µM)	1.6 µM	0.268 µg/mL (≈ 0.823 µM)	21.2 µM	–
Cc1cc2c(N/N=C\c3cccs3)ncnc2s1	–	6.92 µM	–	6.2 µM	–
CC(C)(C)c1cc2c(N/N=C\c3cccnc3)ncnc2s1	1.45 µg/mL (≈ 4.66 µM)	1.61 µM	–	1.8 µM	–
C/C(=N/Nc1ncnc2sc(C(C)C)cc12)c1cccs1	–	8.85 µM	–	28.1 µM	–
CCc1cc2c(N/N=C\c3cccs3)nc(C)nc2s1	–	> 66.1 µM	–	> 66.1 µM	–
Cc1csc2ncnc(N/N=C\c3cccs3)c12	–	> 72.9 µM	–	> 72.9 µM	–
CC(C)c1cc2c(N/N=C\c3cccnc3)ncnc2s1	0.889 µg/mL (≈ 2.99 µM)	1.85 µM	–	2.35 µM	–
C(=N/Nc1ncnc2sc3c(c12)CCCC3)/c1cccs1	–	> 63.6 µM	–	> 63.6 µM	–
CC(C)(C)c1cc2c(N/N=C\c3cccs3)ncnc2s1	–	0.379 µM	–	1.77 µM	–
CCc1c(C)sc2ncnc(N/N=C\c3cccs3)c12	–	52.9 µM	–	39.7 µM	–
CC(C)(C)c1cc2c(N/N=C\c3ccccn3)ncnc2s1	0.009 µg/mL (≈ 0.0289 µM)	2.89 µM	0.014 µg/mL (≈ 0.045 µM)	8.99 µM	IC50 (MKN-28): 0.049 µg/mL (≈ 0.157 µM); Activity (Mus musculus [10]): 4.6%; Activity (HCT-116 [11]): 64%; Activity (Mus musculus [12]): Non-toxic; IC50 (P388): 0.006 µg/mL (≈ 0.0193 µM); IC50 (MDA-MB-468): 0.008 µg/mL (≈ 0.0257 µM); IC50 (HCT-116 [5]): 0.007 µg/mL (≈ 0.0225 µM); IC50 (DLD-1): 0.037 µg/mL (≈ 0.119 µM); inhibition in vivo at 200 mg/kg (HCT-116 [13]): 54.1%; Activity (HCT-116 [14]): Active; IC50 [6]: 0.045 µg/mL (≈ 0.145 µM); IC50 (MDA-MB-231): 0.019 µg/mL (≈ 0.061 µM); Activity (Mus musculus [15]): 22.6%; Activity (Mus musculus [16]): Non-toxic; inhibition in vivo at 200 mg/kg (HCT-116 [17]): 67.9%; solubility [18]: Soluble; Activity (HCT-116 [19]): Active; IC50 (WiDr): 0.019 µg/mL (≈ 0.061 µM); IC50 (HCT-116 [8]): 0.005 µg/mL (≈ 0.0161 µM)
CCc1cc2c(N/N=C\c3cccs3)ncnc2s1	0.566 µg/mL (≈ 1.96 µM)	2.6 µM	1.61 µg/mL (≈ 5.58 µM)	3.81 µM	IC50 (MKN-28): 2.86 µg/mL (≈ 9.92 µM); IC50 (P388): 1.01 µg/mL (≈ 3.5 µM); IC50 (MDA-MB-468): 0.048 µg/mL (≈ 0.166 µM); IC50 (HCT-116 [5]): 1.21 µg/mL (≈ 4.2 µM); IC50 (DLD-1): 1.12 µg/mL (≈ 3.88 µM); IC50 [6]: 2.44 µg/mL (≈ 8.46 µM); IC50 (MDA-MB-231): 1.87 µg/mL (≈ 6.48 µM); IC50 (WiDr): 1.36 µg/mL (≈ 4.72 µM); IC50 (HCT-116 [8]): 1.34 µg/mL (≈ 4.65 µM)
CC(C)c1cc2c(N/N=C\c3ccco3)ncnc2s1	3.78 µg/mL (≈ 13.2 µM)	1.36 µM	–	1.92 µM	–
CC(C)(C)c1cc2c(N/N=C\c3cccc(CN4CCOCC4)n3)ncnc2s1	0.261 µg/mL (≈ 0.636 µM)	0.414 µM	0.363 µg/mL (≈ 0.884 µM)	13.4 µM	–
CCc1cc2c(N/N=C\C3CC3)ncnc2s1	–	13 µM	–	16.6 µM	–
CC(C)(C)c1cc2c(N/N=C\c3cccc(CO)n3)ncnc2s1	0.034 µg/mL (≈ 0.0996 µM)	1.03 µM	0.039 µg/mL (≈ 0.114 µM)	6.15 µM	–
C(=N/Nc1ncnc2sc(Cc3ccccc3)cc12)/c1cccs1	–	> 57.1 µM	–	18.5 µM	Activity [20]: inactive
CNCc1cccc(/C=N\Nc2ncnc3sc(C(C)(C)C)cc23)n1	0.189 µg/mL (≈ 0.533 µM)	0.705 µM	0.185 µg/mL (≈ 0.522 µM)	20 µM	IC50 (MKN-28): 0.686 µg/mL (≈ 1.94 µM); IC50 (P388): 0.131 µg/mL (≈ 0.37 µM); IC50 (MDA-MB-468): 0.159 µg/mL (≈ 0.449 µM); IC50 (HCT-116 [5]): 0.29 µg/mL (≈ 0.818 µM); IC50 (DLD-1): 0.221 µg/mL (≈ 0.623 µM); IC50 [6]: 0.379 µg/mL (≈ 1.07 µM); IC50 (MDA-MB-231): 0.279 µg/mL (≈ 0.787 µM); IC50 (WiDr): 0.263 µg/mL (≈ 0.742 µM); IC50 (HCT-116 [8]): 0.269 µg/mL (≈ 0.759 µM)

— ChEMBL document CHEMBL1149082, “Discovery of novel thieno[2,3-d]pyrimidin-4-yl hydrazone-based inhibitors of Cyclin D1-CDK4: synthesis, biological evaluation, and structure-activity relationships” (Bioorg Med Chem Lett, 2009)
